What was measured:
Chorioallantoic membrane [1] = assay: Antiangiogenic activity in chicken chorioallantoic membrane assessed as inhibition of VEGF-induced blood vessel formation at 0.01 nmol/CAM treated 30 mins after VEGF addition measured after 3 days relative to control; assay type: functional, cell membranes; conditions: Gallus gallus
Outline: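 Chick embryo CAM; angiogenesis induced with VEGF (20 ng/CAM) before compound. Compound stock diluted in PBS to 1.0 μM, 10 μL applied to a disk on the CAM, giving 0.01 nmol/CAM. Read-out is the number of new blood vessel branch points in the area under the disk, compared against VEGF-treated CAMs.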

Chorioallantoic membrane [2] = assay: Antiangiogenic activity in chicken chorioallantoic membrane assessed as inhibition of VEGF-induced blood vessel formation treated 30 mins after VEGF addition measured after 3 days; assay type: functional, cell membranes; conditions: Gallus gallus
Outline: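 VEGF (20 ng/CAM)-induced angiogenesis on chick embryo CAM, with compound applied afterwards on a disk. New vessel branch points under the disk were counted at several doses, mean ± SEM, n at least six. ID50 taken from dose-response curves.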

A549 [3] = assay: Antitumor activity in human A549 cells inoculated with chicken chorioallantoic membrane assessed as inhibition of tumor weight at 0.001 pmol/CAM after 5 days; assay type: functional
Outline: (§1)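 A549 cells (2×10^6 cells/CAM) in Matrigel inoculated onto chick CAM and treated once with compound at implantation. The tumor mass grown on the CAM was excised and weighed, and inhibition is relative to untreated controls, means ± S.E.M., at least six embryos.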

A549 [4] = assay: Antitumor activity in human A549 cells inoculated with chicken chorioallantoic membrane assessed as inhibition of tumor weight at 1 pmol/CAM after 5 days; assay type: functional; outline: as §1
A549 [5] = assay: Antitumor activity in human A549 cells inoculated with chicken chorioallantoic membrane assessed as inhibition of tumor weight at 0.01 pmol/CAM after 5 days; assay type: functional; outline: as §1
A549 [6] = assay: Antitumor activity in human A549 cells inoculated with chicken chorioallantoic membrane assessed as inhibition of tumor weight at 0.1 pmol/CAM after 5 days; assay type: functional; outline: as §1
Chorioallantoic membrane [7] = assay: Antiangiogenic activity in human A549 cells inoculated with chicken chorioallantoic membrane assessed as inhibition of blood vessel branch points around tumor at 1 pmol/CAM after 5 days; assay type: functional, Gallus gallus
Outline: (§2)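 A549 human lung cancer cells (2×10^6 cells/CAM) in Matrigel implanted on top of the CAM, with compound given once at implantation. New vessel branch points around the tumor were counted as for the VEGF CAM assay. Inhibition is relative to untreated CAMs, mean ± S.E.M. of at least six embryos.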

Chorioallantoic membrane [8] = assay: Antiangiogenic activity in human A549 cells inoculated with chicken chorioallantoic membrane assessed as inhibition of blood vessel branch points around tumor at 0.1 pmol/CAM after 5 days; assay type: functional, Gallus gallus; outline: as §2
Chorioallantoic membrane [9] = assay: Antiangiogenic activity in human A549 cells inoculated with chicken chorioallantoic membrane assessed as inhibition of blood vessel branch points around tumor at 0.01 pmol/CAM after 5 days; assay type: functional, Gallus gallus; outline: as §2

SMILES: Cc1nc(NC(=O)c2cccc3ccccc23)c(C)c(C)c1O
- inhibition (Chorioallantoic membrane [1]): 75.8%

SMILES: CC(=O)Nc1ccc(O)cc1
- inhibition (Chorioallantoic membrane [1]): 77.9%
- ID50 (Chorioallantoic membrane [2]): 397 fmol

SMILES: COc1ccc(C(=O)Nc2nc(C)c(O)c(C)c2C)cc1
- inhibition (Chorioallantoic membrane [1]): 69.7%

SMILES: Cc1nc(NC(=O)CC(C)C)c(C)c(C)c1O
- inhibition (Chorioallantoic membrane [1]): 75.6%

SMILES: CCCCCCCCCCCC(=O)Nc1nc(C)c(O)c(C)c1C
- inhibition (INH) (A549 [3]): 21.7%
- inhibition (INH) (A549 [4]): 38.2%
- inhibition (INH) (A549 [5]): 26%
- inhibition (Chorioallantoic membrane [1]): 57.4%
- ID50 (Chorioallantoic membrane [2]): 14.9 fmol
- inhibition (INH) (A549 [6]): 31.3%

SMILES: Cc1nc(NC(=O)c2ccc(F)cc2)c(C)c(C)c1O
- inhibition (Chorioallantoic membrane [1]): 75.3%

SMILES: Cc1nc(NC(=O)c2ccc3c(c2)OCO3)c(C)c(C)c1O
- inhibition (Chorioallantoic membrane [1]): 64.8%

SMILES: Cc1nc(NC(=O)c2ccccc2)c(C)c(C)c1O
- inhibition (Chorioallantoic membrane [1]): 77.3%

SMILES: Cc1nc(NC(=O)CCCCl)c(C)c(C)c1O
- inhibition (Chorioallantoic membrane [1]): 70.2%

SMILES: CCCCCCCCCCCCCCCC(=O)Nc1nc(C)c(O)c(C)c1C
- inhibition (Chorioallantoic membrane [1]): 59.9%

SMILES: Cc1nc(NC(=O)c2ccc(C(C)(C)C)cc2)c(C)c(C)c1O
- inhibition (Chorioallantoic membrane [1]): 74.2%

SMILES: CN(C)c1ccc(/C=C2\C(=O)Nc3ccccc32)cc1
- inhibition (INH) (A549 [4]): 26.8%
- inhibition (INH) (A549 [5]): 16.2%
- inhibition (INH) (Chorioallantoic membrane [7]): 36.2%
- inhibition (Chorioallantoic membrane [1]): 78%
- inhibition (INH) (Chorioallantoic membrane [8]): 25.1%
- ID50 (Chorioallantoic membrane [2]): 39.7 fmol
- inhibition (INH) (A549 [6]): 23.4%
- inhibition (INH) (Chorioallantoic membrane [9]): 20.8%

SMILES: Cc1nc(NC(=O)c2cccs2)c(C)c(C)c1O
- inhibition (Chorioallantoic membrane [1]): 74.8%

SMILES: Cc1nc(NC(=O)C2CCCCC2)c(C)c(C)c1O
- inhibition (Chorioallantoic membrane [1]): 76.3%

SMILES: Cc1nc(NC(=O)Cc2ccccc2)c(C)c(C)c1O
- inhibition (Chorioallantoic membrane [1]): 69.6%

SMILES: Cc1nc(NC(=O)C(C)C)c(C)c(C)c1O
- inhibition (Chorioallantoic membrane [1]): 53.2%

SMILES: CC(=O)Nc1nc(C)c(O)c(C)c1C
- inhibition (INH) (A549 [3]): 20.3%
- inhibition (INH) (A549 [4]): 47.7%
- inhibition (INH) (A549 [5]): 34.2%
- inhibition (Chorioallantoic membrane [1]): 84.8%
- ID50 (Chorioallantoic membrane [2]): 8.7 fmol
- inhibition (INH) (A549 [6]): 37.9%

SMILES: Cc1nc(NC(=O)C(C)(C)C)c(C)c(C)c1O
- inhibition (Chorioallantoic membrane [1]): 73.2%

SMILES: CCCCCCCC(=O)Nc1nc(C)c(O)c(C)c1C
- inhibition (Chorioallantoic membrane [1]): 74.7%

SMILES: Cc1nc(NC(=O)CCc2ccccc2)c(C)c(C)c1O
- inhibition (Chorioallantoic membrane [1]): 74.2%

SMILES: CCN(CC)CCNC(=O)c1c(C)[nH]c(/C=C2\C(=O)Nc3ccc(F)cc32)c1C
- inhibition (Chorioallantoic membrane [1]): 88.8%
- ID50 (Chorioallantoic membrane [2]): 380 fmol

SMILES: Cc1nc(NC(=O)C2CCCC2)c(C)c(C)c1O
- inhibition (INH) (A549 [3]): 13.2%
- inhibition (INH) (A549 [4]): 62.7%
- inhibition (INH) (A549 [5]): 24%
- inhibition (Chorioallantoic membrane [1]): 81.8%
- ID50 (Chorioallantoic membrane [2]): 3.6 fmol
- inhibition (INH) (A549 [6]): 45.1%

— ChEMBL document CHEMBL3351550, “Synthesis and antiangiogenic activity of 6-amido-2,4,5-trimethylpyridin-3-ols” (2014)
